Measurements collected from several papers.
Compare with care: the assays were run in different laboratories. pIC50: −log10 of the molar value.
Cell line: HepG2
Read-out: cell growth or viability

Compound	method	time	measurement	value
CC1=C(O)C(=O)C=C2C1=CC=C1[C@@]2(C)CC[C@@]2(C)[C@@H]3C[C@](C)(C(=O)OCCCn4ccc5ccccc54)CC[C@]3(C)CC[C@]12C	MTT	48 h	pIC50	< 4.00
C=CCn1c(-c2ccc(Cl)c(Cl)c2)nc2ccccc21	MTT		pIC50	4.18
COC(=O)CN=c1scc(-c2ccccc2)n1-c1ccccc1[N+](=O)[O-]	MTT		pIC50	4.81
COc1ccnc(-c2cc(OC)ccn2)c1	MTT	48 h	pIC50	< 4.30
COc1cc2ncnc(Nc3ccc(F)c(Cl)c3)c2cc1NC(=O)N/N=C/c1cccn1CCCN1CCOCC1	MTT	72 h	pIC50	6.92
CCNC(=O)NNC(=O)c1ccc(Nc2nccc(-c3ccc(Cl)cc3)n2)cc1	MTT	24 h	pIC50	4.69
O=c1[nH]cc(F)c(=O)[nH]1	WST-1	48 h	pIC50	4.67
CN(C)CCn1cccc1/C=N/NC(=O)Nc1cc2c(Nc3ccc(F)c(Cl)c3)ncnc2cc1O[C@H]1CCOC1	MTT	72 h	pIC50	7.40
Cc1ccc2nc(-c3cccc(O)c3)[nH]c2c1	MTT	48 h	pIC50	4.02
CC1=C(O)C(=O)C=C2C1=CC=C1[C@@]2(C)CC[C@@]2(C)[C@@H]3C[C@](C)(C(=O)OCCO)CC[C@]3(C)CC[C@]12C	MTT	48 h	pIC50	6.21
COc1cc2ncnc(Nc3ccc(F)c(Cl)c3)c2cc1NC(=O)N/N=C/c1cccn1CCN1CCCCC1	MTT	72 h	pIC50	7.30
C[C@H]1[C@@H](O)O[C@@H]2O[C@@]3(C)CC[C@H]4[C@H](C)CC[C@@H]1[C@@]24OO3	CCK-8	48 h	pIC50	< 4.30
CCN(CC)C/C=N/NC(=O)Nc1cc2c(Nc3ccc(F)c(Cl)c3)ncnc2cc1OC	MTT	72 h	pIC50	5.67
Oc1ncnc2cc(Nc3nc(-c4ccc(Br)cc4)cs3)ccc12	MTT		pIC50	5.01
C=CCNC1=C2C[C@@H](C)C[C@H](OC)[C@H](O)[C@@H](C)/C=C(\C)[C@H](OC(N)=O)[C@@H](OC)/C=C\C=C(/C)C(=O)NC(=CC1=O)C2=O	MTT		pIC50	7.07
O=C(NNC(=O)c1ccc(Nc2nccc(-c3ccc(Cl)cc3)n2)cc1)NC1CCCCC1	MTT	24 h	pIC50	4.88
CC(=O)Oc1ccc2c(c1)C(C)=CC(C)(C)N2Cc1ccccc1	MTT	72 h	pIC50	4.44
Cc1ccc(-c2cc(-c3ccc4oc(=O)cc(C)c4c3O)nc(N)n2)cc1	MTT	72 h	IC50	> 128 µg/mL
Cc1ccc2c(Br)cc(Br)c(O)c2n1	MTT	48 h	pIC50	< 3.82
O=c1[nH]cc(F)c(=O)[nH]1	MTT	48 h	pIC50	4.48
CC1=C(O)C(=O)C=C2C1=CC=C1[C@@]2(C)CC[C@@]2(C)[C@@H]3C[C@](C)(C(=O)OCCCO)CC[C@]3(C)CC[C@]12C	MTT	48 h	pIC50	6.12

Compound	method	time	measurement	value
Cc1cc(C)n(-c2nc(Nc3ccc(Br)cc3)nc(N3CCOCC3)n2)n1	MTT	72 h	pIC50	5.52
CC1(C)[C@@H](O)CC[C@]2(C)[C@H]3C(=O)C=C4[C@@H]5C[C@@](C)(C(=O)O)CC[C@]5(C)CC[C@@]4(C)[C@]3(C)CC[C@@H]12	MTT	48 h	pIC50	< 4.00
O=C(N/N=C/CN1CCOCC1)Nc1cc2c(Nc3ccc(F)c(Cl)c3)ncnc2cc1O[C@H]1CCOC1	MTT	72 h	pIC50	5.49
CN(C)c1ccc(-c2nc3ccccc3[nH]2)cc1	MTT	48 h	pIC50	4.43
Clc1ccnc2c1ccc1c(Cl)ccnc12	MTT	48 h	pIC50	< 4.30
COc1ccc(-c2nc3ccc(C)cc3[nH]2)cc1O	MTT	48 h	pIC50	4.22
Oc1ncnc2cc(Nc3nc(-c4ccc(C(F)(F)F)cc4)cs3)ccc12	MTT		pIC50	5.23
Cc1ccc2nc(-c3cc(Br)ccc3O)[nH]c2c1	MTT	48 h	pIC50	5.05
CC(=O)O[C@H]1C(=O)[C@@]2(C)[C@H]([C@H](OC(=O)c3ccccc3)[C@]3(O)C[C@H](OC(=O)[C@H](O)[C@@H](NC(=O)c4ccccc4)c4ccccc4)C(C)=C1C3(C)C)[C@]1(OC(C)=O)CO[C@@H]1C[C@@H]2O			IC50	2 µg/mL
Cc1ccc(-c2csc(Nc3ccc4c(O)ncnc4c3)n2)cc1	MTT		pIC50	4.90
O=C(N/N=C/c1cccn1CCCN1CCCC1)Nc1cc2c(Nc3ccc(F)c(Cl)c3)ncnc2cc1O[C@H]1CCOC1	MTT	72 h	pIC50	6.17
Clc1ccc(-c2nc3ccccc3[nH]2)c(Cl)c1	MTT	48 h	pIC50	4.43
CCCCc1ccc2[nH]c(NC(=O)OC)nc2c1	CCK-8	72 h	pIC50	7.36
COc1cc2ncnc(Nc3ccc(F)c(Cl)c3)c2cc1NC(=O)N/N=C/c1cccn1CCCN1CCN(C)CC1	MTT	72 h	pIC50	7.10
Oc1cccc(-c2nc3ccccc3[nH]2)c1	MTT	48 h	pIC50	4.08
O=Cc1ccc(CO)o1	WST-1	48 h	pIC50	4.11
Cl.Oc1cccc2c1[nH]c1c(C3=CC4(O)CC/C=C\CCCCN5CCC3C3(CC6/C=C\CCCCN6C43)C5)nccc12 (single isomer, unassigned; (+))	neutral red	48 h	IC50	1.5 µg/mL
COc1cc2ncnc(Nc3ccc(F)c(Cl)c3)c2cc1NC(=O)N/N=C/CN(C)C	MTT	72 h	pIC50	5.68
Cc1ccc2nc(-c3ccc(Cl)c(Cl)c3)[nH]c2c1	MTT	48 h	pIC50	4.25
CCCCNC(=O)NNC(=O)c1ccc(Nc2nccc(-c3ccccn3)n2)cc1	MTT	24 h	pIC50	4.80
